“Also recorded” adds a separate entry of the source. Where a name gives a salt, the structure may show the parent alone. Bridge positions count the residues as written; N and C are the ends. Ends that are not written are not given here.
Legend:
[1] = tested on: HEK-PR1 cells; test: Potentiation of CCh-evoked Ca^2+ signals in cell populations; assay type: cell-based, human; settings: for Δ [Ca^2+]i Maximal increase: potentiation of CCh-evoked Ca^2+ signal, 30-s stimulation; for potentiation of CCh-evoked Ca^2+ signals: qualitative; for effect of stimulus alone on [Ca^2+]i / Ca^2+ release (absence of CCh): somatostatin 1 μM; for effect on CCh-evoked Ca^2+ signals: 30 mM; for increase in the sensitivity to CCh: PTH 100 nM 1 min, 8-Br-cAMP 10 mM 20 min
[2] = tested on: HEK-PR1 cells; test: cAMP production measured by RIA; assay type: cell-based, human; settings: for Δ cAMP Maximal response: identical conditions to Ca^2+ assay (with CCh); for EC50: read-out: Δ cAMP EC50
[3] = tested on: HEK-PR1 cells; test: Single cell imaging of [Ca^2+]i; assay type: cell-based, human; settings: single cell analyses
[4] = tested on: HEK-PR1 cells; settings: <100 μM; ref Short and Taylor, 2000; Tovey et al., 2003; cited from earlier work
[5] = tested on: PKA; settings: ref He et al., 2003; cited from earlier work
[6] = tested on: IP3R; test: IP3-evoked Ca^2+ release from permeabilized cells
[7] = tested on: HEK-PR1 cells; test: Protein phosphorylation by Western blot with AbP; assay type: cell-based, human; settings: H89 10 μM for 20 min
Summary of the method: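 Cells treated with 8-Br-cAMP (10 mM, 20 min), FK (100 μM, 30 s) or PTH (100 nM, 30 s), alone or after H89 (10 μM, 20 min) or st-ht31 (100 μM, 30 min). Lysed at 4°C in Triton X-100 buffer, pH 7.4, with NaF, pyrophosphate and vanadate. Blots probed with anti-phospho Ser/Thr antibody. For IP3R, the immunoprecipitated receptor signal was normalised to IP3R3 and expressed relative to unstimulated cells (n = 3–4).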

[8] = Homo sapiens, read-out: Δ [Ca^2+]i EC50

Compound: CC(C)NCC(O)c1ccc(O)c(O)c1 (racemic) [Isoproterenol, (±)-isoproterenol hydrochloride]
- EC50 [1, 8]: 90 ± 24 nM
- Δ [Ca^2+]i Maximal increase [1]: 30 ± 6 nM
- potentiation of CCh-evoked Ca^2+ signals [1]: potentiated CCh-evoked Ca^2+ signals
- effect of stimulus alone on [Ca^2+]i / Ca^2+ release (absence of CCh) [1]: no significant effect
- Δ cAMP Maximal response ([2]; 30-s stimulation): 91 ± 15 fmol/sample
- EC50 ([2]; Homo sapiens): 113 ± 43 nM
- cells that responded to CCh in which the Ca^2+ signal was potentiated [3]: 80 ± 4%

Compound: C=C[C@@]1(C)CC(=O)[C@@H]2[C@@]3(C)CCCC(C)(C)[C@@H]3[C@H](O)[C@H](OC(C)=O)[C@@]2(C)O1 [1,9-dideoxyforskolin]
- effect on [Ca^2+]i either alone or with CCh ([1]; 100 μM, unpublished data): no effect

Compound: CO[C@H]1C2OP(=O)(O)OC[C@H]2O[C@H]1n1c(Br)nc2c(N)ncnc21 (stereo partly shown) [8-Br-2′-O-methyladenosine-3′,5′-cAMP]
- effect on CCh-evoked Ca^2+ signals ([1]; intact cells): no effect

Compound: Nc1ncnc2c1nc(Br)n2[C@@H]1O[C@@H]2COP(=O)(O)O[C@H]2[C@H]1O [8-Br-cAMP]
- effect on CCh-evoked Ca^2+ signals ([1]; intact cells): similarly potentiated
- increase in the sensitivity to CCh ([1]; intact cells): three- to fourfold
- EC50 ([1]; read-out: EC50 for potentiation of CCh-evoked Ca^2+ signals, intact cells, 1 mM CCh, 20-min preincubation): 870000 ± 370000 nM
- potentiation of Ca^2+ signals at low concentrations [4]: did not significantly potentiate
- concentrations that activate PKA [5]: < 100 µM
- EC50 ([6]; read-out: EC50 for potentiation of IP3-evoked Ca^2+ release, permeabilized cells): 324 ± 45 µM

Compound: Nc1nc2c(nc(Br)n2[C@@H]2O[C@@H]3COP(=O)(O)O[C@H]3[C@H]2O)c(=O)[nH]1 [8-Br-cGMP]
- effect on CCh-evoked Ca^2+ signals ([1]; intact cells): ineffective

Compound: C[N+](C)(C)CCOC(N)=O [CCh, Carbachol]
- cells that responded to CCh [3]: 98 ± 1%

Compound: C=C[C@@]1(C)CC(=O)[C@]2(O)[C@@]3(C)[C@@H](O)CCC(C)(C)[C@@H]3[C@H](O)[C@H](OC(C)=O)[C@@]2(C)O1 [FK, forskolin]
- EC50 [1, 8]: 8700 ± 2000 nM
- Δ [Ca^2+]i Maximal increase [1]: 55 ± 5 nM
- potentiation of CCh-evoked Ca^2+ signals [1]: So too did
- effect of stimulus alone on [Ca^2+]i / Ca^2+ release (absence of CCh) [1]: no significant effect
- Δ cAMP Maximal response ([2]; 30-s stimulation): 236 ± 29 fmol/sample
- EC50 ([2]; Homo sapiens): 3300 ± 400 nM
- cells that responded to CCh in which the Ca^2+ signal was potentiated [3]: 95 ± 3%

Compound: Cl.Cl.O=S(=O)(NCCNC/C=C/c1ccc(Br)cc1)c1cccc2cnccc12 [H89, H89 dihydrochloride]
- effect of inhibition of PKA on responses of intact cells to 8-Br-cAMP ([1]; 10 μM H89, unpublished data): unaffected
- effect of H89 on sensitivity to isoproterenol ([1]; by competing for occupancy of β-adrenoceptors (Fig. S2 E)): decreased the sensitivity to isoproterenol
- effect on phosphorylation of proteins stimulated by PTH, FK and 8-Br-cAMP [7]: prevented

Compound: CC(C)Cn1c(=O)n(C)c(=O)c2[nH]cnc21 [IBMX, 3-isobutyl-1-methylxanthine]
- effect of PDE inhibition on potentiated Ca^2+ signals ([1]; IBMX 1 mM for 20 min): slight inhibition

Compound: CCCCC[C@H](O)/C=C/[C@H]1[C@H](O)CC(=O)[C@@H]1CCCCCCC(=O)O [PGE1, Prostaglandin E1]
- potentiation of CCh-evoked Ca^2+ signals [1]: potentiated CCh-evoked Ca^2+ signals

Compound: Nc1ncnc2c1ncn2[C@@H]1O[C@@H]2COP(=O)(O)O[C@H]2[C@H]1O [cAMP, cyclic adenosine monophosphate]
- increase in sensitivity of IP3-evoked Ca^2+ release ([6]; permeabilized HEK cells, high concentrations of cAMP): ~4.5 fold
- affinity of IP3R site for cAMP relative to that of PKA or CNGC ([6]; ref Wong and Scott, 2004 for PKA or CNGC): ~20,000 times lower

Compound: human PTH(1–34)
- increase in the sensitivity to CCh ([1]; intact cells): three- to fourfold
- Δ [Ca^2+]i Maximal increase [1]: 101 ± 14 nM
- EC50 ([1]; read-out: EC50 for PTH-mediated Ca^2+ signaling, after loss of AC6 (siRNA)): 54 ± 5 nM
- EC50 ([1]; read-out: EC50 for PTH-mediated Ca^2+ signaling, before loss of AC6): 63 ± 3 nM
- effect of stimulus alone on [Ca^2+]i / Ca^2+ release (absence of CCh) [1]: does not alone cause Ca^2+ release; also recorded: no significant effect
- Δ cAMP Maximal response ([2]; 30-s stimulation): 6,662 ± 1232 fmol/sample
- EC50 ([2]; 30-s stimulation, with CCh): 29 ± 7 nM
- cells that responded to CCh in which the Ca^2+ signal was potentiated [3]: 99 ± 1%

Compound: somatostatin (AGCKNFFWKTFTSC; disulfide 3-14 (inferred); ends not checked; UniProt P61278 103-116, looked up)
- effect of stimulus alone on [Ca^2+]i / Ca^2+ release (absence of CCh) [1]: nor does
